Experimental findings from article PMC4629265 (Acta Pharmaceutica Sinica. B, 2015) are described below.

Assay type in all cases: cell-based
One series concerns HCV. The series can be described thus: Anti-HCV assay in infected Huh7.5 cells, HCV RNA by RT-PCR. The note with it: Hepatitis C virus, Huh7.5, 96 h, read-out: IC50 (anti-HCV activity). In outline:
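Huh7.5 cells (DMEM, 10% inactivated FBS) were seeded at 3×10⁴ cells/cm². After 6 h they were infected with chimeric J6/JFH/JC1 HCV stock (45 u/cell) and given test compound at the same time, with an NS3/4A protease inhibitor as positive control. At 96 h, intracellular total RNA was extracted and HCV RNA quantified by one-step RT-PCR. IC50 was calculated by Reed & Muench.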

Series [1] in a line: Cytotoxicity in Huh7.5 cells, MTT assay. The note with it: human. An outline of the steps: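 Huh7.5 cells were plated at 1×10⁴ cells/well. After 6 h the medium was replaced with fresh medium containing test compound at various concentrations. Viability was read by MTT at 96 h, and CC50 was calculated by the Reed & Muench method.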
A general note: Formazan colour is commonly taken as a measure of viable cells.

For another series, the system named is Vero cells. In words: Cytotoxicity on Vero cells, CPE method. The note with it: 3 d. In outline:
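Vero cells were seeded at 3×10⁴ cells/well and incubated overnight. Test compounds were then added at different concentrations in triplicate and incubated 3 d, with cytotoxicity scored by CPE. TC50, the concentration inhibiting 50% of cell growth versus untreated controls, was calculated by Reed and Muench.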

The subject of another series is EV71 (strain SZ-98). In words: Anti-EV71 assay in Vero cells, CPE method. The following applies: EV71 strain SZ-98, Vero cells. In outline: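 Vero cells (MEM, 10% FBS) at 3×10⁴ cells/well were infected with 100TCID50 EV71 strain SZ-98. Test compounds were added immediately at various concentrations and incubated another 48 h. Cytopathic effect was scored, with pirodavir as positive control. IC50 was determined by the Reed and Muench method.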

A value given as a limit tells only on which side of the number the result lay.

For `CCC(=O)Nc1cc(C(=O)Nc2ccc(C(C)(C)C)cc2)ccc1OC` [Compound 23, N-(4-tert-Butylphenyl)-4-methoxy-3-propionamidobenzamide], the IC50 (usually the concentration that inhibits the measured activity by half) in the series with HCV was 0.57 µM. In addition, the CC50 (in general, the concentration giving 50% cytotoxicity) at 96 h in series [1] amounted to 30.7 ± 1.25 µM. Besides, the TC50 in the series with Vero cells was found to be 36.24 ± 0.00 µM.
As to “N-(2,3-Dihydrobenzo[b][1,4]dioxin-6-yl)-4-methyl-3-(methylamino)benzamide [Compound 44]”, the “anti-EV71 activity (in words)” value in the series with EV71 (strain SZ-98) was “poor”. The compound further came in with a TC50 in the series with Vero cells of 322.65 ± 0.00 µM.
“N-(2,3-Dihydrobenzo[b][1,4]dioxin-6-yl)-4-methyl-3-propionamidobenzamide [Compound 43]”: the “anti-EV71 activity (in words)” value in the series on EV71 (strain SZ-98) is reported as “poor”. Also, in the series with Vero cells, the TC50 was determined as 196.10 ± 0.00 µM.
Take `CCC(=O)Nc1cc(C(=O)Nc2ccc(N3CCN(C)CC3)cc2)ccc1OC` [Compound 27, N-(4-(4-Methylpiperazin-1-yl)phenyl)-4-methoxy-3-propionamidobenzamide]: in the series with EV71 (strain SZ-98), the “anti-EV71 activity (in words)” value is listed as “did not display antiviral activity”. Further, the TC50 in the series on Vero cells was 291.60 ± 0.00 µM.
On to `CCC(=O)Nc1cc(C(=O)Nc2ccc(Cl)cc2)ccc1O` [Compound 35, N-(4-Chlorophenyl)-4-hydroxy-3-propionamidobenzamide], for which the TC50 in the series with Vero cells worked out at 100.79 ± 0.00 µM.
With `CCC(=O)Nc1cc(C(=O)CNc2ccc(C(C)(C)C)cc2)ccc1OC` [Compound 50, N-(5-(2-((4-(tert-Butyl)phenyl)amino)acetyl)-2-methoxyphenyl)propionamide], in the series on EV71 (strain SZ-98), the “anti-EV71 activity (in words)” value is “inactive”. In addition, the TC50 with Vero cells is >20.14 µM.
As to `CNc1cccc(C(=O)Nc2ccc(Cl)cc2)c1` [Compound 42, N-(4-Chlorophenyl)-3-(methylamino)benzamide], the IC50 with HCV came out at 19.5 ± 7.18 µM. This compound also registered a 50% cytotoxic concentration (CC50) at 96 h in series [1] of 164 ± 9.84 µM. In addition, the TC50 in the series on Vero cells was >28.5 µM.
Turning to `CCC(=O)Nc1cc(C(=O)CNc2ccc(C)cc2)ccc1OC` [Compound 49, N-(2-Methoxy-5-(2-(p-tolylamino)acetyl)phenyl)propionamide], in the series on EV71 (strain SZ-98), the “anti-EV71 activity (in words)” value is “inactive”. This compound also gave a TC50 with Vero cells of 98.31 µM.
Take `CCCCc1ccc(NC(=O)c2ccc(OC)c(NC)c2)cc1` [Compound 32, N-(4-Butylphenyl)-4-methoxy-3-(methylamino)benzamide]: in the series with Vero cells, the TC50 worked out at 41.12 ± 0.00 µM.
Turning to `CCC(=O)Nc1cccc(C(=O)Nc2ccc(Cl)cc2)c1` [Compound 41, N-(4-Chlorophenyl)-3-propionamidobenzamide], in the series on HCV, the IC50 was determined as 7.12 ± 2.48 µM. In series [1], the 50% cytotoxic concentration (CC50) at 96 h was > 200 µM. Besides, the TC50 in the series on Vero cells stood at 106.12 ± 0.00 µM.
For the compound `CNc1cc(C(=O)Nc2ccc(C(C)C)cc2)ccc1OC` [Compound 30, N-(4-iso-propylphenyl)-4-methoxy-3-(methylamino)benzamide], the TC50 in the series on Vero cells is >8.29 µM.
Consider `CNc1cc(C(=O)Nc2ccc(C(C)(C)C)cc2)ccc1OC` [Compound 31, N-(4-tert-Butylphenyl)-4-methoxy-3-(methylamino)benzamide], for which, in the series on HCV, the half-maximal inhibitory concentration (IC50) was found to be 32 ± 2.14 µM. In addition, the cytotoxic concentration (CC50) at 96 h in series [1] worked out at 56.6 ± 4.2 µM. The compound further registered a TC50 in the series with Vero cells of 34.23 ± 0.00 µM.
With `CCOC(=O)c1ccc(OCCC2CCN(c3ccc(C)nn3)CC2)cc1` [Pirodavir, pirodavir, reference compound], the TC50 in the series on Vero cells stood at 49.78 ± 3.96 µM.
For the compound `CCC(=O)Nc1cc(C(=O)Nc2ccc(C3CCCCC3)cc2)ccc1OC` [Compound 25, N-(4-Cyclohexylphenyl)-4-methoxy-3-propionamidobenzamide], the IC50 with HCV came out at 2.36 ± 0.12 µM. This compound also displayed a cytotoxic concentration (CC50) at 96 h in series [1] of 122 ± 2.6 µM.
`CNc1cc(C(=O)CNc2ccc(Cl)cc2)ccc1OC` [Compound 55, 2-((4-Chlorophenyl)amino)-1-(4-methoxy-3-(methylamino)phenyl)ethanone]: the “anti-EV71 activity (in words)” value in the series on EV71 (strain SZ-98) is “inactive”. The compound further displayed a TC50 in the series on Vero cells of 73.10 ± 0.00 µM.
As to `CNc1cc(C(=O)CNc2ccccc2)ccc1OC` [Compound 54, 1-(4-Methoxy-3-(methylamino)phenyl)-2-(phenylamino)ethanone], the “anti-EV71 activity (in words)” value with EV71 (strain SZ-98) is “inactive”. The compound also had a TC50 with Vero cells of 167.11 ± 34.70 µM.
In the case of `CNc1cc(C(=O)Nc2ccc(C3CCCCC3)cc2)ccc1OC` [Compound 33, N-(4-Cyclohexylphenyl)-4-methoxy-3-(methylamino)benzamide], in the series with HCV, the IC50 stood at 34.6 ± 3.1 µM. The midpoint of cytotoxicity in series [1], the CC50 at 96 h, lay at 40 ± 7.25 µM.
On to `CCC(=O)Nc1cc(C(=O)Nc2ccc(C(C)(C)C)cc2)ccc1O` [Compound 36, N-(4-tert-Butylphenyl)-4-hydroxy-3-propionamidobenzamide], for which the TC50 with Vero cells worked out at 86.08 ± 0.00 µM.
On to `CCC(=O)Nc1cc(C(=O)Nc2ccc(C#N)cc2)ccc1OC` [Compound 26, N-(4-Cyanophenyl)-4-methoxy-3-propionamidobenzamide], for which the TC50 with Vero cells is 297.67 µM.
On to `CCc1ccc(NC(=O)c2ccc(OC)c(NC)c2)cc1` [Compound 29, N-(4-Ethylphenyl)-4-methoxy-3-(methylamino)benzamide], for which, in the series with Vero cells, the TC50 was >26.09 µM.
Turning to `CCC[C@H](NC(=O)[C@@H]1[C@H]2CCC[C@H]2CN1C(=O)[C@@H](NC(=O)[C@@H](NC(=O)c1cnccn1)C1CCCCC1)C(C)(C)C)C(=O)C(=O)NC1CC1` [VX-950, telaprevir, reference compound], in the series with HCV, the IC50 stood at 0.01 µM. The compound also yielded a CC50 at 96 h in series [1] of 21.3 ± 4.7 µM.
For the compound `CCCCc1ccc(NC(=O)c2ccc(OC)c(NC(=O)CC)c2)cc1` [Compound 24, N-(4-Butylphenyl)-4-methoxy-3-propionamidobenzamide], the TC50 in the series with Vero cells was determined as 36.24 ± 0.00 µM.
For `CNc1cc(C(=O)Nc2cccc(Cl)c2)ccc1OC` [Compound 28, N-(3-Chlorophenyl)-4-methoxy-3-(methylamino)benzamide], the TC50 in the series on Vero cells stood at 110.50 ± 0.00 µM.
The same measure, in the same setting: then `CNc1cc(C(=O)Nc2ccc(C#N)cc2)ccc1OC` [Compound 34, N-(4-Cyanophenyl)-4-methoxy-3-(methylamino)benzamide], with >79.07 µM.
Regarding `CCC(=O)Nc1cc(C(=O)Nc2ccc(C(C)C)cc2)ccc1OC` [Compound 22, N-(4-Iso-propylphenyl)-4-methoxy-3-propionamidobenzamide], the TC50 in the series on Vero cells was >65.35 µM.
